In article PMC6906348 (Therapeutic Advances in Medical Oncology, 2019):

Columns and labels:
[1] = test system: patients with MET-dysregulated advanced hepatocellular carcinoma (HCC); experiment: Antitumor activity per RECIST 1.1; format: in vivo, human; settings: for Best overall response: Unknown: RECIST 1.1 data do not qualify for PD, PR, or SD
Outline: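 Asia-Pacific patients with advanced HCC received oral test compound twice daily in continuous 21-day cycles: 300 mg capsules (dose-determining), or 600 mg capsules or 400 mg tablets (expansion), until progression or toxicity. Investigator read response per RECIST 1.1 on CT, or contrast MRI if CT was contraindicated. MET-high meant IHC 3+ in ⩾50% tumor cells, or 2+ in ⩾50% plus FISH GCN ⩾5.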

[2] = test system: patients with advanced solid tumors; settings: cited from earlier work
[3] = test system: MET-amplified experimental HCC tumors; settings: cited from earlier work
Plasma pharmacokinetics = format: in vivo, human
[4] = test system: MET-dependent tumor models; settings: at well tolerated doses; cited from earlier work
MET = settings: cited from earlier work
[5] = Dose-determining n = 8 (300 mg BID capsules)
[6] = Dose-expansion, All patients n = 30
[7] = Dose-expansion, MET-high n = 10
[8] = MET-high expansion group (n = 10)
[9] = MET-high expansion group, 1 patient

CNC(=O)c1ccc(-c2cnc3ncc(Cc4ccc5ncccc5c4)n3n2)cc1F [capmatinib]
Best overall response: Complete response (CR) [1, 5]: 0 n (%)
Best overall response: Partial response (PR) [1, 5]: 0 n (%)
Best overall response: Progressive disease [1, 5]: 3 (38) n (%)
Best overall response: Unconfirmed CR [1, 5]: 0 n (%)
Best overall response: Unconfirmed PR [1, 5]: 0 n (%)
Disease control rate (CR + PR + SD) (95% CI) [1, 5]: 2 (25) (3.2−65.1) n (%)
Overall response rate (CI 95%) [1, 5]: 0 (0−36.9) n (%)
Best overall response: Unknown [1, 5]: 3 (38) n (%)
Best overall response: Complete response (CR) [1, 6]: 1 (3) n (%)
Best overall response: Partial response (PR) [1, 6]: 2 (7) n (%)
Best overall response: Progressive disease [1, 6]: 16 (53) n (%)
Best overall response: Unconfirmed CR [1, 6]: 0 n (%)
Best overall response: Unconfirmed PR [1, 6]: 1 (3) n (%)
Disease control rate (CR + PR + SD) (95% CI) [1, 6]: 10 (33) (17.3−52.8) n (%)
Overall response rate (CI 95%) [1, 6]: 3 (10) (2.1−26.5) n (%)
Best overall response: Unknown [1, 6]: 4 (13) n (%)
Best overall response: Complete response (CR) [1, 7]: 1 (10) n (%)
Best overall response: Partial response (PR) [1, 7]: 2 (20) n (%)
Best overall response: Progressive disease [1, 7]: 4 (40) n (%)
Best overall response: Unconfirmed CR [1, 7]: 0 n (%)
Best overall response: Unconfirmed PR [1, 7]: 1 (10) n (%)
Disease control rate (CR + PR + SD) (95% CI) [1, 7]: 5 (50) (18.7−81.3) n (%)
Overall response rate (CI 95%) [1, 7]: 3 (30) (6.7−65.2) n (%)
Best overall response: Unknown [1, 7]: 1 (10) n (%)
Best overall response: Complete response (CR) ([1]; Dose-expansion, MET-low n = 20): 0 n (%)
Best overall response: Partial response (PR) ([1]; Dose-expansion, MET-low n = 20): 0 n (%)
Best overall response: Progressive disease ([1]; Dose-expansion, MET-low n = 20): 12 (60) n (%)
Best overall response: Unconfirmed CR ([1]; Dose-expansion, MET-low n = 20): 0 n (%)
Best overall response: Unconfirmed PR ([1]; Dose-expansion, MET-low n = 20): 0 n (%)
Disease control rate (CR + PR + SD) (95% CI) ([1]; Dose-expansion, MET-low n = 20): 5 (25) (8.7−49.1) n (%)
Overall response rate (CI 95%) ([1]; Dose-expansion, MET-low n = 20): 0 (0−16.8) n (%)
Best overall response: Unknown ([1]; Dose-expansion, MET-low n = 20): 3 (15) n (%)
number of complete responses [1, 8]: 1
number of partial responses [1, 8]: 2
duration of durable complete response [1, 9]: > 600 days
duration of durable partial response [1, 9]: > 600 days
overall response rate ([1]; all expansion patients (n = 30), regardless of MET status): 10%
time on treatment of two responding patients ([1]; at data cut-off, still on treatment): over 600 days
patients with MET-high status achieving tumor shrinkage ([1]; expansion stage): 6/10
overall response rate ([1]; expansion stage, MET-high (n = 10)): 30%
safety profile [2]: tolerable safety profile
sensitivity of tumors to capmatinib [3]: highly sensitive
Tmax, Median (Plasma pharmacokinetics; 300 mg BID capsule, Cycle 1 Day 1, n = 8, plasma): 2.0 h
AUC(0-t) (Plasma pharmacokinetics; human, plasma, oral, 300 mg, geomean AUC0−12 h, 300 mg BID capsules, cycle 1 day 1): 7740 ng·h/mL
Cmax (Plasma pharmacokinetics; human, plasma, oral, 300 mg, geomean Cmax, 300 mg BID capsules, cycle 1 day 1): 2140 ng/mL
steady-state accumulation (Plasma pharmacokinetics; patients with HCC): minimal
effect on MET-dependent tumor models [4]: causes regression
MET inhibition (MET): highly potent and selective
